Tests used:
Settings in all cases: stereoisomer not certain
OR52I1 (Homo sapiens) = biological target: T1, OR52I1 (Homo sapiens) (UniProt Q8NGK6)
T1 sequence (whole entry): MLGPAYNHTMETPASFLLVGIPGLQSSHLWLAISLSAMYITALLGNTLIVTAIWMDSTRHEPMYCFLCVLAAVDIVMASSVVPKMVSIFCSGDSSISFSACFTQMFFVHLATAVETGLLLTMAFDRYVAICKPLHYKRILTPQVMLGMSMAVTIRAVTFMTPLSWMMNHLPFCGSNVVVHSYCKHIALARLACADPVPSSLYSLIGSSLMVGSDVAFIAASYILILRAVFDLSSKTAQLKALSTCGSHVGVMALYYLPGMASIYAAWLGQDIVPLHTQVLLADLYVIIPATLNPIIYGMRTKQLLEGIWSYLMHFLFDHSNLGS
In short: (§1)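 Assay methods differ from source to source, frequently being transient luciferase assays in mammalian cell lines. For each receptor–molecule pair, the label responsive (active) applies when the original authors judged the measured signal statistically different from baseline, and non-responsive (inactive) applies otherwise.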

OR52I2 (Homo sapiens) = biological target: T2, OR52I2 (Homo sapiens) (UniProt Q8NH67)
T2 sequence (whole entry): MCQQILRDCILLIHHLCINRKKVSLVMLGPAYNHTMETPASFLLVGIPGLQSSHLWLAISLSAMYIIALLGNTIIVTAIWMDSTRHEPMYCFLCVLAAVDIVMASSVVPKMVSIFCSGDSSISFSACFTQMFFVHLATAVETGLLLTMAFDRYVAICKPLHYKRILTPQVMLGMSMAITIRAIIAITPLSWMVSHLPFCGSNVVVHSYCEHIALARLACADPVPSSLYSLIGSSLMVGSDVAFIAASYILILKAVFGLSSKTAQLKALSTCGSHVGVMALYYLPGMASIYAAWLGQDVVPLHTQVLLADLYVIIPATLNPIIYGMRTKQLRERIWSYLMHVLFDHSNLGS
In short: as §1

OR52J3 (Homo sapiens) = OR52J3 (Homo sapiens) (UniProt Q8NH60)
Chain of OR52J3 (Homo sapiens) (Q8NH60 whole entry): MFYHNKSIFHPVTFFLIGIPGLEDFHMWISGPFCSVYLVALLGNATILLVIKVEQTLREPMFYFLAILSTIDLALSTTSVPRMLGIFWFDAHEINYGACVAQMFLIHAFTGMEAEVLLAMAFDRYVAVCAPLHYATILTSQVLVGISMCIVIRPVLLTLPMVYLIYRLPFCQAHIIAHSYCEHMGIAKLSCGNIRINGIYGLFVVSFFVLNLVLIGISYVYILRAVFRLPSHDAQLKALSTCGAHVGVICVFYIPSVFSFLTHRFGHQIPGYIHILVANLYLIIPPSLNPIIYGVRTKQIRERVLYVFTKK
In short: as §1

OR52K1 (Homo sapiens) = biological target: T3, OR52K1 (Homo sapiens) (UniProt Q8NGK4)
T3 sequence (whole entry): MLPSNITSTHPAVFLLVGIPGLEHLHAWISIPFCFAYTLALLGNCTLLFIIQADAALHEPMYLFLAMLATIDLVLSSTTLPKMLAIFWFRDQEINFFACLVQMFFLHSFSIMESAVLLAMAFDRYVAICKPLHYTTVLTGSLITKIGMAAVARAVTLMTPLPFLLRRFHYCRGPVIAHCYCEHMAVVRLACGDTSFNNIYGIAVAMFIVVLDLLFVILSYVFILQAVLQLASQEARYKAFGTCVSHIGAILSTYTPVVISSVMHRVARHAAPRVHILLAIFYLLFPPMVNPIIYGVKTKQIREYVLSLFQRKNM
In short: as §1

OR52K2 (Homo sapiens) = biological target: T4, OR52K2 (Homo sapiens) (UniProt Q8NGK3)
T4 sequence (whole entry): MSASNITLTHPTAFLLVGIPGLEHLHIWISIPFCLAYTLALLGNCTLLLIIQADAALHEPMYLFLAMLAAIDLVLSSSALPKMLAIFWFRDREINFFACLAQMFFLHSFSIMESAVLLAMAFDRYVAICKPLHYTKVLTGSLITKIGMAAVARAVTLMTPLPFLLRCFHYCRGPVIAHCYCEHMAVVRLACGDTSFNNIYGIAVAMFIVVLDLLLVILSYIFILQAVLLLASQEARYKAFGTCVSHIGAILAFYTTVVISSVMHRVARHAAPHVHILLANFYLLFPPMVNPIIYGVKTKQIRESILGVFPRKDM
In short: as §1

OR52L1 (Homo sapiens) = biological target: T5, OR52L1 (Homo sapiens) (UniProt Q8NGH7)
T5 sequence (whole entry): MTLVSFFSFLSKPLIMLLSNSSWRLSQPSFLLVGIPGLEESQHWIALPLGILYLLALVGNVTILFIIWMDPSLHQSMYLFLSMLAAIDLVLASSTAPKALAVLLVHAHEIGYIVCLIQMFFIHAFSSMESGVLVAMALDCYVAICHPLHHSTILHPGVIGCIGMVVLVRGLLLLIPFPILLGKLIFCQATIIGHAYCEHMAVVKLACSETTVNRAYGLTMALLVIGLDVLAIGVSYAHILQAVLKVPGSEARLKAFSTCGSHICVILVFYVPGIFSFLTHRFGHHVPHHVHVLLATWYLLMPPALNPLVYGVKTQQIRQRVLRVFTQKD
In short: as §1

OR52M1 (Homo sapiens) = biological target: T6, OR52M1 (Homo sapiens) (UniProt Q8NGK5)
T6 sequence (whole entry): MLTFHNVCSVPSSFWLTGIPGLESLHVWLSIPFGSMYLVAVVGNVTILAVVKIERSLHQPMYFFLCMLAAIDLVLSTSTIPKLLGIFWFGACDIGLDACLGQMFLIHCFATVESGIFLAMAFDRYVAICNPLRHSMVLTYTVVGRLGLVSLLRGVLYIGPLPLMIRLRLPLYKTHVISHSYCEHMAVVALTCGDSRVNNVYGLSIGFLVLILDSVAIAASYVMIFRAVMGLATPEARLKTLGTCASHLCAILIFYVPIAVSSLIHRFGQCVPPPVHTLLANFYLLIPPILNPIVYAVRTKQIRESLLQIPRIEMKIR
In short: as §1

OR52N1 (Homo sapiens) = biological target: T7, OR52N1 (Homo sapiens) (UniProt Q8NH53)
T7 sequence (whole entry): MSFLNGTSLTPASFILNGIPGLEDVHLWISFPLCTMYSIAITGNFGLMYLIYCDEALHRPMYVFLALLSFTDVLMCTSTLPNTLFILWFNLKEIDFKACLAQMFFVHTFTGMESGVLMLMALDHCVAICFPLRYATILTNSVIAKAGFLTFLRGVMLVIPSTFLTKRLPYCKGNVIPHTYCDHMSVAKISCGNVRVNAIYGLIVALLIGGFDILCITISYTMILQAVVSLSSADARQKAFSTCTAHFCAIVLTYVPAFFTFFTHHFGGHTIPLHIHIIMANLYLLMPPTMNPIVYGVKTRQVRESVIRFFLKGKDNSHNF
In short: as §1

OR52N2 (Homo sapiens) = biological target: T8, OR52N2 (Homo sapiens) (UniProt Q8NGI0)
T8 sequence (whole entry): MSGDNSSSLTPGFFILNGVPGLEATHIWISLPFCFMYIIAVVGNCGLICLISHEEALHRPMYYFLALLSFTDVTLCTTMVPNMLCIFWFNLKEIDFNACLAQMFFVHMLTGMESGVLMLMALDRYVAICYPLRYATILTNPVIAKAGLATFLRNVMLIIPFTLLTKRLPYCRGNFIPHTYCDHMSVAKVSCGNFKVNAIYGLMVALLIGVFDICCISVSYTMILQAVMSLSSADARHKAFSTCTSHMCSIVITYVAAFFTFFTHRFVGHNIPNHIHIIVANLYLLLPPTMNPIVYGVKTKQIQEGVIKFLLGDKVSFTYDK
In short: as §1

OR52N4 (Homo sapiens) = biological target: T9, OR52N4 (Homo sapiens) (UniProt Q8NGI2)
T9 sequence (whole entry): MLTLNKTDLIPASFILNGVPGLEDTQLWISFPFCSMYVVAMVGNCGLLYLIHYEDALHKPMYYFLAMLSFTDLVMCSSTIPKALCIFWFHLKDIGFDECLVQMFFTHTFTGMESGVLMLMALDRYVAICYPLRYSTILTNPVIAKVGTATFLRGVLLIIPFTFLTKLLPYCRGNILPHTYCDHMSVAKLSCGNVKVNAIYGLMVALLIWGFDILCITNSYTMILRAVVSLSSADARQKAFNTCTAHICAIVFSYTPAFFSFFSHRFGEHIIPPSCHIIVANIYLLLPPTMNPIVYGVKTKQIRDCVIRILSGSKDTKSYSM
In short: as §1

OR52N5 (Homo sapiens) = biological target: T10, OR52N5 (Homo sapiens) (UniProt Q8NH56)
T10 sequence (whole entry): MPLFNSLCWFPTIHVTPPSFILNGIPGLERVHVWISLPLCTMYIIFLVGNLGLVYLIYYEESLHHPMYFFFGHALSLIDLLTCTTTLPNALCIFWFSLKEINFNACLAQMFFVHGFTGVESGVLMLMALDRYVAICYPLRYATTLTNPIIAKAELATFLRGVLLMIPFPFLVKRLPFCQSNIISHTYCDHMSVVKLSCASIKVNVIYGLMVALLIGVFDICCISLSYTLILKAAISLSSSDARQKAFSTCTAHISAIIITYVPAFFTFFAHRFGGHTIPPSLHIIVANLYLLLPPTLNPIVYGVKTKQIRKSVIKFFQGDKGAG
In short: as §1

OR52R1 (Homo sapiens) = biological target: T11, OR52R1 (Homo sapiens) (UniProt Q8NGF1)
T11 sequence (whole entry): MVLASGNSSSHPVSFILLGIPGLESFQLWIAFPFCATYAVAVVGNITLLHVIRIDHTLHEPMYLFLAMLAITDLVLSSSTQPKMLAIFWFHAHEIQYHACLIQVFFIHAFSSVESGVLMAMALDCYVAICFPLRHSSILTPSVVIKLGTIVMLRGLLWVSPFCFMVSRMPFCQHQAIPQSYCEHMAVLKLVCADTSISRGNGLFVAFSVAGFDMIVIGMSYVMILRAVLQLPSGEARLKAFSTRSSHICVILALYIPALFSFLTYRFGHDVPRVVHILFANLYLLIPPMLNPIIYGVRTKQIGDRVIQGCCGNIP
In short: as §1

OR52W1 (Homo sapiens) = biological target: T12, OR52W1 (Homo sapiens) (UniProt Q6IF63)
T12 sequence (whole entry): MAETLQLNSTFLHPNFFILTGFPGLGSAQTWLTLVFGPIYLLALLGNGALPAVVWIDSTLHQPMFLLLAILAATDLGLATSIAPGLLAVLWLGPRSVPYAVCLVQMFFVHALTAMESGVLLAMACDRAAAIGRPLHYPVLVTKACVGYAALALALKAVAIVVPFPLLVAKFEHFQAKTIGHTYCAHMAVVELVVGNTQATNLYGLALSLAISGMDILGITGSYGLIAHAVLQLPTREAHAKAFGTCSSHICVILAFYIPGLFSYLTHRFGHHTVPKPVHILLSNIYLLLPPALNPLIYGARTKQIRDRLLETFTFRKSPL
In short: as §1

OR56A1 (Homo sapiens) = biological target: T13, OR56A1 (Homo sapiens) (UniProt Q8NGH5)
T13 sequence (whole entry): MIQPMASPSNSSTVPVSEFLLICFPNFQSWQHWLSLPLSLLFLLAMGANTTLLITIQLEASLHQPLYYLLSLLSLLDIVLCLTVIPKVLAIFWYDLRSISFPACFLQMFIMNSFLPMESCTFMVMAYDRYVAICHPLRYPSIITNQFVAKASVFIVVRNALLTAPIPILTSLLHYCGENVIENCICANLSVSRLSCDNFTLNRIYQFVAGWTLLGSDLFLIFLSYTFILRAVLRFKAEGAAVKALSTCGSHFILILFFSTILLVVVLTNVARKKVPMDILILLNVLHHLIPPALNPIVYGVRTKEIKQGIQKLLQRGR
In short: as §1

OR56A3 (Homo sapiens) = biological target: T14, OR56A3 (Homo sapiens) (UniProt Q8NH54)
T14 sequence (whole entry): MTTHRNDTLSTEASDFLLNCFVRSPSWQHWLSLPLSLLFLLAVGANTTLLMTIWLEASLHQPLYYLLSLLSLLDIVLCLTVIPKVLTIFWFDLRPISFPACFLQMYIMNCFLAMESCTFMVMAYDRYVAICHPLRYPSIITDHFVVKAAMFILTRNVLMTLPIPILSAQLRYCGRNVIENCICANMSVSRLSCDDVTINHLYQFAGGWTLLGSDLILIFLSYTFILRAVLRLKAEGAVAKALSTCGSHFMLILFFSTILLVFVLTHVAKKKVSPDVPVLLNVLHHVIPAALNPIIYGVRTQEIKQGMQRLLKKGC
In short: as §1

OR56A4 (Homo sapiens) = biological target: T15, OR56A4 (Homo sapiens) (UniProt Q8NGH8)
T15 sequence (whole entry): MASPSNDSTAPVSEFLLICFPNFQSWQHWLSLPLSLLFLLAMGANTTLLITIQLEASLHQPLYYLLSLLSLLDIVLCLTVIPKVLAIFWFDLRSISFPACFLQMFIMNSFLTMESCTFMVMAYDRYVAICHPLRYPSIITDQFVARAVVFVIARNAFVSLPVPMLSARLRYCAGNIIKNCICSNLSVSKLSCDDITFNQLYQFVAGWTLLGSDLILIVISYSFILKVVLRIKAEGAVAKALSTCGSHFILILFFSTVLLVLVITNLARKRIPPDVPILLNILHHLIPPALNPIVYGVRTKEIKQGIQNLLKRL
In short: as §1

OR56A5 (Homo sapiens) = biological target: T16, OR56A5 (Homo sapiens) (UniProt P0C7T3)
T16 sequence (whole entry): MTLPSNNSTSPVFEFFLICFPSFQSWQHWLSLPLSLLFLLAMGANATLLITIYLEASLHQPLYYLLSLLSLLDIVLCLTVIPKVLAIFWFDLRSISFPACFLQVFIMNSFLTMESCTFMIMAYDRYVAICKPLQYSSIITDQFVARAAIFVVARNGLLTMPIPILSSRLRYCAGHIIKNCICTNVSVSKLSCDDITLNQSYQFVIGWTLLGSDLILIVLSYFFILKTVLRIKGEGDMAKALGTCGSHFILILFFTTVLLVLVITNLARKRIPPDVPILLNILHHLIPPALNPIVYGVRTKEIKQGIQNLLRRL
In short: as §1

OR56B1 (Homo sapiens) = biological target: T17, OR56B1 (Homo sapiens) (UniProt Q8NGI3)
T17 sequence (whole entry): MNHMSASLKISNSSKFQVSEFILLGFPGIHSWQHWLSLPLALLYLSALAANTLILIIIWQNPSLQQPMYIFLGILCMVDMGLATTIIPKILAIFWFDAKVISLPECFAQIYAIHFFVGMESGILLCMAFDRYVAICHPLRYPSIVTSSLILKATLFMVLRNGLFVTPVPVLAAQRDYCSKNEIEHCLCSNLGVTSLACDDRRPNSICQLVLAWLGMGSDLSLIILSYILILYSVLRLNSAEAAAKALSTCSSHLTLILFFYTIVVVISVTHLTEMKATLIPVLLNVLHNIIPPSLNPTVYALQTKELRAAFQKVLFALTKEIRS
In short: as §1

Measured: odorant receptor agonist call

CCCCC(S)C(C)CO (stereo not drawn)
inactive: OR52I1 (Homo sapiens) | OR52I2 (Homo sapiens) | OR52J3 (Homo sapiens) | OR52K1 (Homo sapiens) | OR52K2 (Homo sapiens) | OR52M1 (Homo sapiens) | OR52N1 (Homo sapiens) | OR52N2 (Homo sapiens) | OR52N4 (Homo sapiens) | OR52R1 (Homo sapiens) | OR52W1 (Homo sapiens) | OR56A1 (Homo sapiens) | OR56A3 (Homo sapiens) | OR56A4 (Homo sapiens) | OR56A5 (Homo sapiens) | OR56B1 (Homo sapiens)
active: OR52L1 (Homo sapiens) | OR52N5 (Homo sapiens)

Source: the M2OR odorant receptor database
